Reference: ChEMBL document CHEMBL1145453, “Abietane diterpenes from Salvia miltiorrhiza inhibit the activation of hypoxia-inducible factor-1” (J Nat Prod, 2007)

Legend:
[1] = biological target: T1, Hypoxia inducible factors; HIF-1-alpha, HIF-2-alpha (Homo sapiens, UniProt Q16665+Q99814); test: Inhibition of HIF1 activation in human AGS cells assessed as inhibition of hypoxia-induced luciferase expression after 16 hrs by reporter assay; assay type: cell-based
Summary of the method: (§1)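 Cells transiently cotransfected with pGL3-HRE-luciferase (six HRE copies from human VEGF gene) plus pRL-CMV, plated at 5 × 10^4 cells/well, grown 48 h, then exposed to varied compound concentrations (up to 20 µM) for 16 h at 1% O2/94% N2/5% CO2, 37 °C. Dual-luciferase read-out, firefly normalized to Renilla; IC50 from mean ± SD of three experiments; 17-DMAG positive control.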

[2] = biological target: T1, Hypoxia inducible factors; HIF-1-alpha, HIF-2-alpha; test: Inhibition of HIF1 activation in human Hep3B cells assessed as inhibition of hypoxia-induced luciferase expression after 16 hrs by reporter assay; assay type: cell-based; settings: hep 3b2; summary of the method: as §1
AGS [3] = test: Viability of human AGS cells under normoxic conditions after 24 hrs by MTT assay; assay type: functional, cell-based
Summary of the method: (§2)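 Cells seeded 5 × 10^4/well, settled 3 h at 37 °C, then exposed to a concentration range of compound under normoxia or hypoxia (1% O2) for 24 h. MTT (10 µL of 5 mg/mL stock) added for 4 h, formazan dissolved in DMSO, absorbance at 570 nm; LD50 derived, mean ± SD of three experiments.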

[4] = Viability of human Hep3B cells under normoxic conditions after 24 hrs by MTT assay; assay type: functional, cell-based, Hep 3B2; summary of the method: as §2
AGS [5] = test: Viability of human AGS cells under hypoxic conditions after 24 hrs by MTT assay; assay type: functional, cell-based; summary of the method: as §2
[6] = Viability of human Hep3B cells under hypoxic conditions after 24 hrs by MTT assay; assay type: functional, cell-based, Hep 3B2; summary of the method: as §2
Hep 3B2 [7] = test: Inhibition of hypoxia-induced HIF1alpha accumulation in Hep3B cells; assay type: functional, cell-based; settings: Homo sapiens
Summary of the method: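 Hep3B cells plated at 1.5 × 10^5 cells per cm2, grown overnight at 37 °C, exposed to a range of concentrations for 1 h, then held 12 h hypoxic (1% O2, 94% N2, 5% CO2, 37 °C). HIF-1α was measured in total lysates (50 µg) by Western blot after 6% SDS-PAGE with rabbit anti-HIF-1α, with ECL detection. TOPO I served as loading control.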

[8] = Suppression of hypoxia-induced VEGF mRNA expression in Hep3B cells after 1 hr by RT-PCR; assay type: functional, cell-based; settings: Homo sapiens; Hep 3B2; in the assay text read “after 16 hr” for “after 1 hr”
Summary of the method: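 Hep3B cells pretreated 1 h with graded compound concentrations, then held 16 h under hypoxia (1% O2, 94% N2, 5% CO2, 37 °C). Total RNA isolated and VEGF transcript detected by RT-PCR, product identity confirmed by sequencing.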

Hep 3B2 [9] = test: Inhibition of hypoxia-induced secreted VEGF levels in Hep3B cells after 16 hr by ELISA; settings: Homo sapiens

| SMILES | IC50 [1] [µM] | IC50 [2] [µM] | IC50 (AGS [3]) [µM] | IC50 [4] [µM] | IC50 (AGS [5]) [µM] | IC50 [6] [µM] | IC50 (Hep 3B2 [7]) [µM] | Activity [8] | IC50 (Hep 3B2 [9]) [µM] |
| --- | --- | --- | --- | --- | --- | --- | --- | --- | --- |
| Cc1cccc2c3c(ccc12)C(=O)C(C(C)C)=CC3=O [12-DEOXYTANSHINQUINONE B] | 15.1 | 10.6 | 21.6 | > 50 |  |  |  |  |  |
| CO[C@H]1/C=C\C=C(/C)C(=O)NC2=CC(=O)C(NCCN(C)C)=C(C[C@@H](C)C[C@H](OC)[C@H](O)[C@@H](C)/C=C(\C)[C@@H]1OC(N)=O)C2=O [ALVESPIMYCIN] | 0.036 | 0.061 |  | > 50 |  |  |  |  |  |
| C[C@H]1COC2=C1C(=O)C(=O)c1c2ccc2c1CCCC2(C)C [CRYPTOTANSHINONE] | 1.58 | 1.36 | 13.5 | > 30 | 10.2 | > 30 |  |  |  |
| Cc1cccc2c3c(ccc12)C(=O)C(C(C)CO)=C(O)C3=O (stereo unspecified) [DANSHENXINKUN A] | > 20 | > 20 | > 50 | > 50 |  |  |  |  |  |
| Cc1cccc2c3c(ccc12)C(=O)C(=O)C1=C3OC[C@H]1C [DIHYDROISOTANSHINONE II] | > 20 | > 20 | > 50 | > 50 |  |  |  |  |  |
| Cc1cccc2c3c(ccc12)C1=C(C(=O)C3=O)[C@@H](C)CO1 [DIHYDROTANSHINONE I] | 2.05 | 2.29 | > 50 | > 50 | 47.7 | > 50 | 3.2 |  |  |
| COC(=O)[C@@]1(C)CCCc2c1ccc1c2C(=O)C(=O)c2c(C)coc2-1 [METHYL TANSHINONATE] | 7.48 | 7.34 | > 50 | > 50 |  |  |  |  |  |
| C[C@H](CO)C1=C(O)C(=O)c2c(ccc3c2CCCC3(C)C)C1=O [NEOCRYPTOTANSHINONE] | 12.7 | > 20 | > 50 | > 50 |  |  |  |  |  |
| CC(C)C1=CC(=O)c2c(ccc3c2C=CCC3(C)C)C1=O [SIBIRIQUINONE A] | 0.34 | 0.28 | 35.7 | > 50 | 21.2 | > 50 | 0.4 | Dose-dependent effect | 3.5 |
| CC(C)C1=CC(=O)c2c(ccc3c2CCCC3(C)C)C1=O [SIBIRIQUINONE B] | 3.36 | 3.18 | > 50 | > 50 | > 50 | > 50 |  |  |  |
| Cc1coc2c1C(=O)C(=O)c1c-2ccc2c1CCCC2(C)C [TANSHINONE IIA] | 7.53 | 6.18 | 10 | > 50 | 6.8 | > 50 |  |  |  |
| Cc1coc2c1C(=O)C(=O)c1c-2ccc2c(C)cccc12 [TANSHINONE I] | 12.5 | 8.51 | > 50 | > 50 |  |  |  |  |  |
